Data on 15 molecules can be found in ChEMBL document CHEMBL1157207, “Synthesis of 3,5-bis(2-indolyl)pyridine and 3-[(2-indolyl)-5-phenyl]pyridine derivatives as CDK inhibitors and cytotoxic agents” (Bioorg Med Chem, 2008).

For one test, the system named is CCRF-CEM. The test is described as follows: Cytotoxicity against human CEM cells. It counts as functional, cell-based. The method in brief:
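CEM human leukaemia cells kept in RPMI 1640 with 10% FBS, 2 mM glutamine, penicillin/streptomycin, 37 °C, 5% CO2. Exponentially growing cells seeded at 2×10^4 per well with various drug concentrations, 72 h at 37 °C; tetrazolium dye (CellTiter 96 AQueous One) then added for 2 h, absorbance read at 492 nm. IC50 averaged from two experiments.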

Test [1] is described as follows: Inhibition of pig brain GSK3alpha/beta. The arrangement: species or system Sus scrofa. The method in brief:
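GSK-3α/β purified from porcine brain, diluted 1/100 in 1 mg/ml BSA, 10 mM DTT. Assayed in buffer A (pH 7.5, with heparin) with GS-1 peptide (5 µl of 40 µM) as substrate and 15 µM [γ-33P]ATP, 30 µl final, 30 min at 30 °C. Detection by P81 phosphocellulose paper binding, phosphoric acid washes, scintillation counting. IC50 averaged from two experiments; DMSO controls.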

Test [2] can be described thus: Inhibition of starfish CDK1/cyclin B. The arrangement: species or system Marthasterias glacialis. The method in brief:
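CDK1/cyclin B taken from M-phase starfish (Marthasterias glacialis) oocytes and affinity-purified on p9CKShs1-sepharose beads, eluted with free p9CKShs1. Assayed in buffer C with 1 mg/ml histone H1 and 15 µM [γ-33P]ATP, 30 µl final, 10 min at 30 °C. Detection by P81 phosphocellulose paper binding and scintillation counting. IC50 averaged from two experiments.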

A short description of test [3]: Inhibition of recombinant CDK5/p25 expressed in Escherichia coli. The method in brief: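 Recombinant CDK5 and p25 expressed in E. coli as GST fusions, purified on glutathione-agarose and mixed in equal amounts. Assayed in buffer C with 1 mg/ml histone H1 and 15 µM [γ-33P]ATP, 30 µl final, 10 min at 30 °C. Detection by P81 phosphocellulose paper binding and scintillation counting. IC50 averaged from two experiments.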

pIC50: −log10 of the molar value. Bounds are passed on as bounds.

For `CN(C)CCCOc1ccc(-c2cncc(-c3cc4cc(O)ccc4n3CCCN(C)C)c2)cc1`, the pIC50 in the test on CCRF-CEM was 4.90; in test [1] it was under 5.00; in test [2], under 5.00.
Regarding `CN(C)CCCOc1ccc(-c2cncc(-c3cc4cc(O)ccc4[nH]3)c2)cc1`, the pIC50 was 5.27 in the test with CCRF-CEM, 5.42 in test [1], 5.72 in test [2] and 5.30 in test [3].
On to `CN(C)CCOc1ccc(-c2cncc(-c3cc4cc(O)ccc4n3CCN(C)C)c2)cc1`, for which the figures for the pIC50 (with CCRF-CEM; in test [1]; in test [2]) were 4.50, under 5.00 and under 5.00, respectively.
Consider `CN(C)CCOc1ccc(-c2cncc(-c3cc4cc(O)ccc4[nH]3)c2)cc1`, for which the pIC50 in the test with CCRF-CEM is 4.91; in test [1], 5.34; in test [2], 5.44; in test [3] it was 5.17.
For `CN(C)CCOc1ccc(-c2cncc(-c3cc4ccccc4[nH]3)c2)cc1`, in that order: 5.04, 5.32, 5.60 and 5.51.
For `CN(C)CCCOc1ccc(-c2cncc(-c3cc4ccccc4[nH]3)c2)cc1`, the pIC50 is 5.27 with CCRF-CEM, 4.51 in test [1], 6.05 in test [2] and 6.00 in test [3].
Consider `CN(C)CCCn1c(-c2cncc(-c3cc4cc(O)ccc4[nH]3)c2)cc2cc(O)ccc21`, for which the negative-log IC50 (pIC50) in the test with CCRF-CEM is 4.85; in test [1] it was under 5.00; in test [2], under 5.00.
On to `Oc1ccc2[nH]c(-c3cncc(-c4cc5cc(O)ccc5[nH]4)c3)cc2c1`, for which the pIC50 in the test with CCRF-CEM was 5.10; in test [1] it was 4.52; in test [2], 6.27; in test [3] it was 5.92.
On to `CN(C)CCn1c(-c2cncc(-c3cc4cc(O)ccc4[nH]3)c2)cc2cc(O)ccc21`, for which the pIC50 in the test on CCRF-CEM is 5.24; in test [1] it was under 5.00; in test [2], under 5.00.
Take `CN(C)CCn1c(-c2cncc(-c3cc4cc(O)ccc4n3CCN(C)C)c2)cc2cc(O)ccc21`: the negative-log IC50 (pIC50) with CCRF-CEM is 4.83; in test [1] it was under 5.00; in test [2], under 5.00.
As to `CN(C)CCCOc1ccc(-c2cncc(-c3cc4ccccc4n3CCCN(C)C)c2)cc1`, the values for the pIC50 (in the test on CCRF-CEM; in test [1]; in test [2]) were 5.38, under 5.00 and under 5.00, respectively.
Turning to `Oc1ccc(-c2cncc(-c3cc4cc(O)ccc4[nH]3)c2)cc1`, the negative logarithm of the IC50 (pIC50) with CCRF-CEM is 4.84; in test [1] it was 4.40; in test [2] it was 6.51; in test [3], 5.82.
`CN(C)CCOc1ccc(-c2cncc(-c3cc4ccccc4n3CCN(C)C)c2)cc1`: the pIC50 with CCRF-CEM was 5.10; in test [1], under 5.00; in test [2], under 5.00.
Take `Oc1ccc(-c2cncc(-c3cc4ccccc4[nH]3)c2)cc1`: the negative-log IC50 (pIC50) is 5.33 with CCRF-CEM, under 4.00 in test [1], 6.15 in test [2] and 6.05 in test [3].
Consider `CN(C)CCCn1c(-c2cncc(-c3cc4cc(O)ccc4n3CCCN(C)C)c2)cc2cc(O)ccc21`, for which the negative-log IC50 (pIC50) in the test with CCRF-CEM was 4.95; in test [1] it was under 5.00; in test [2], under 5.00.

The pIC50 is the negative decadic logarithm of the IC50, by convention in mol/L.
